The text below walks through data of ChEMBL document CHEMBL1833842, “1,3-Dihydro-2H-indol-2-ones derivatives: design, synthesis, in vitro antibacterial, antifungal and antitubercular study” (2011).

Values after ≈ are worked out from the molar mass of the structure shown.

One test relates to Aspergillus clavatus. In words: Antifungal activity against 10^8 CFU/mL Aspergillus clavatus MTCC 1323 by broth microdilution method. In kind it is functional. An outline of the steps:
(§1)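 Fungal MTCC cultures came from IMTECH Chandigarh. Mueller-Hinton broth served as growth and dilution medium, with DMSO as diluent. Inoculum was set to 10⁸ CFU/mL by turbidity. Serial dilutions from a 2000 stock gave a primary screen at 500, 250 and 125, followed by a secondary dilution series for actives. MIC was the lowest concentration inhibiting growth.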

Another test relates to Aspergillus niger. The test is described as follows: Antifungal activity against 10^8 CFU/mL Aspergillus niger MTCC 282 by broth microdilution method. In kind it is functional. An outline of the steps: as §1
On the technique in general: Broth dilution looks for growth in wells or tubes with falling amounts of substance.

For a further test, the system named is Candida albicans. The test is described as follows: Antifungal activity against 10^8 CFU/mL Candida albicans MTCC 227 by broth microdilution method. It is filed as functional. Put shortly: as §1
The subject of test [1] is Mycobacterium tuberculosis. In words: Antituberculosis activity against 5 x 10^4 inoculum per tube Mycobacterium tuberculosis H37Rv assessed as growth inhibition at 500 ug/mL incubated for 24 hrs measured after 28 days. In kind it is functional. As to conditions: read-out: GI. Put shortly: (§2)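 Conventional Lowenstein-Jensen method. Compound dilutions were made from a DMSO stock and added to liquid L-J medium, which was sterilized by inspissation. Tubes were incubated 24 h at 37 °C, then streaked with H37Rv (5 × 10⁴ bacilli per tube) harvested into 0.85% saline. Growth was checked at 12, 22 and 28 days at 37 °C against medium-only controls. MIC was the concentration giving no colonies or <20 colonies.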

A further test deals with Salmonella typhi. The test is described as follows: Antibacterial activity against 10^8 CFU/mL Salmonella typhi MTCC 98 by broth microdilution method. As to conditions: Salmonella enterica. In kind it is functional, Salmonella enterica subsp. enterica serovar Typhi. Put shortly:
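Broth microdilution in Mueller-Hinton broth with MTCC strains, inoculum adjusted by turbidity to 10⁸ CFU/mL. Compounds were diluted from DMSO. Primary screen used 500, 250 and 125 concentrations, and actives were serially diluted further. Tubes were incubated overnight at 37 °C. MIC was the lowest concentration with no visible growth. Clear tubes were subcultured overnight at 37 °C to judge bacteriostatic versus bactericidal.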

The test system of a further test is Streptococcus pyogenes. The test is described as follows: Antibacterial activity against 10^8 CFU/mL Streptococcus pyogenes MTCC 442 by broth microdilution method. In kind it is functional. An outline of the steps:
(§3)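 MTCC bacterial strains from IMTECH Chandigarh were grown in Mueller-Hinton broth, which was also used to dilute the compounds. Inoculum was turbidity-adjusted to 10⁸ CFU/mL, and DMSO served as diluent. Compounds from a 2000 stock were screened first at 500, 250 and 125; actives were retested in a second dilution series. Tubes were incubated overnight at 37 °C, and MIC was the lowest concentration with no visible growth. Clear tubes were subcultured overnight at 37 °C to tell bacteriostatic from bactericidal.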

For a further test, the system named is Klebsiella pneumoniae. In words: Antibacterial activity against 10^8 CFU/mL Klebsiella pneumoniae MTCC 109 by broth microdilution method. In kind it is functional. Put shortly:
as §3

Another test concerns Escherichia coli. The test is described as follows: Antibacterial activity against 10^8 CFU/mL Escherichia coli MTCC 443 by broth microdilution method. In kind it is functional. Put shortly: as §3
Another test relates to Pseudomonas aeruginosa. The test is described as follows: Antibacterial activity against 10^8 CFU/mL Pseudomonas aeruginosa MTCC 1688 by broth microdilution method. In kind it is functional. An outline of the steps: as §3
The test system of the next test is Staphylococcus aureus. In words: Antibacterial activity against 10^8 CFU/mL Staphylococcus aureus MTCC 96 by broth microdilution method. It is filed as functional. Put shortly:
as §3

The next test concerns Bacillus subtilis. In words: Antibacterial activity against 10^8 CFU/mL Bacillus subtilis MTCC 441 by broth microdilution method. It is filed as functional. Put shortly:
as §3

The test system of test [2] is Mycobacterium tuberculosis. The test is described as follows: Antituberculosis activity against 5 x 10^4 inoculum per tube Mycobacterium tuberculosis H37Rv after 24 hrs by Lowenstein-Jensen method. In kind it is functional. Put shortly: as §2
Test [3] deals with Mycobacterium tuberculosis. In words: Antituberculosis activity against 5 x 10^4 bacilli per tube Mycobacterium tuberculosis H37Rv assessed as growth inhibition at 62.5 ug/mL incubated for 24 hrs measured after 28 days. In kind it is functional. The conditions noted are these: read-out: GI. Put shortly: as §2
The test system of test [4] is Mycobacterium tuberculosis. The test is described as follows: Antituberculosis activity against 5 x 10^4 bacilli per tube Mycobacterium tuberculosis H37Rv assessed as growth inhibition at 1000 ug/mL incubated for 24 hrs measured after 28 days. In kind it is functional. As to conditions: read-out: GI. An outline of the steps:
as §2

Test [5] has as its system Mycobacterium tuberculosis. In words: Antituberculosis activity against 5 x 10^4 bacilli per tube Mycobacterium tuberculosis H37Rv assessed as growth inhibition at 25 ug/mL incubated for 24 hrs measured after 28 days. As to conditions: read-out: GI. In kind it is functional. Put shortly: as §2

Take `COC1=CC(=O)C[C@@H](C)[C@]12Oc1c(Cl)c(OC)cc(OC)c1C2=O` [GRISEOFULVIN]: the values for the MIC with Aspergillus clavatus, in the test on Aspergillus niger and in the test on Candida albicans were 100 µg/mL (≈ 283 µM), 100 µg/mL (≈ 283 µM) and 500 µg/mL (≈ 1420 µM), respectively.
As to `CC1=C(c2nnc(/N=C3\C(=O)Nc4ccccc43)s2)C(c2ccccc2)NC(=S)N1` (configuration not stated), in test [1], the inhibition of growth at 500 µg/mL was 98%. Also, the MIC99 – broadly, the lowest concentration that inhibits either 99% of growth or 99% of the strains tested, depending on the study – with Salmonella typhi worked out at 200 µg/mL (≈ 462 µM); with Streptococcus pyogenes it was 200 µg/mL (≈ 462 µM); in the test on Klebsiella pneumoniae, 200 µg/mL (≈ 462 µM); in the test with Escherichia coli it was 500 µg/mL (≈ 1160 µM); against Pseudomonas aeruginosa, 200 µg/mL (≈ 462 µM); in the test on Staphylococcus aureus, 200 µg/mL (≈ 462 µM). Besides, the MIC99 in the test on Bacillus subtilis was determined as 200 µg/mL (≈ 462 µM). Further, the MIC (as a rule, the lowest concentration found to suppress growth) in the test on Aspergillus clavatus is 500 µg/mL (≈ 1160 µM); in the test with Aspergillus niger it was 500 µg/mL (≈ 1160 µM); in [2], 500 µg/mL (≈ 1160 µM); in the test with Candida albicans, greater than 1000 µg/mL.
For the compound `CCn1cc(C(=O)O)c(=O)c2cc(F)c(N3CCNCC3)cc21` [NORFLOXACIN], the MIC99 in the test on Salmonella typhi, against Streptococcus pyogenes, with Klebsiella pneumoniae, against Escherichia coli, in the test with Pseudomonas aeruginosa and against Staphylococcus aureus was 10 µg/mL (≈ 31.3 µM) in each case. In the test with Bacillus subtilis, this compound yielded an MIC99 of 10 µg/mL (≈ 31.3 µM).
As for `O=C(O)c1cn(C2CC2)c2cc(N3CCNCC3)c(F)cc2c1=O` [CIPROFLOXACIN], the MIC99 in the test with Salmonella typhi turned out to be 25 µg/mL (≈ 75.4 µM); in the test with Streptococcus pyogenes, 50 µg/mL (≈ 151 µM); against Klebsiella pneumoniae, 25 µg/mL (≈ 75.4 µM); with Escherichia coli, 25 µg/mL (≈ 75.4 µM); with Pseudomonas aeruginosa, 25 µg/mL (≈ 75.4 µM); against Staphylococcus aureus, 50 µg/mL (≈ 151 µM). The same compound gave an MIC99 in the test on Bacillus subtilis of 50 µg/mL (≈ 151 µM).
Take `CC1=C(c2nnc(/N=C3\C(=O)Nc4ccc(Cl)cc43)s2)C(c2ccccc2)NC(=S)N1` (configuration not stated): the MIC99 with Salmonella typhi was determined as 200 µg/mL (≈ 428 µM); in the test with Streptococcus pyogenes, 200 µg/mL (≈ 428 µM); against Klebsiella pneumoniae, 200 µg/mL (≈ 428 µM); against Escherichia coli, 200 µg/mL (≈ 428 µM); in the test with Pseudomonas aeruginosa it was 100 µg/mL (≈ 214 µM); in the test on Staphylococcus aureus, 200 µg/mL (≈ 428 µM). For the same compound, the MIC99 with Bacillus subtilis was 100 µg/mL (≈ 214 µM). The MIC turned out to be 500 µg/mL (≈ 1070 µM) in the test with Aspergillus clavatus, 500 µg/mL (≈ 1070 µM) against Aspergillus niger, 62.5 µg/mL (≈ 134 µM) in test [2] and 500 µg/mL (≈ 1070 µM) in the test with Candida albicans. Besides, the inhibition of growth at 62.5 µg/mL in test [3] amounted to 99%.
Consider `CC1=C(c2nnc(/N=C3\C(=O)Nc4ccc(I)cc43)s2)C(c2ccccc2)NC(=O)N1` (configuration not stated), for which the MIC99 in the test on Salmonella typhi worked out at 250 µg/mL (≈ 461 µM); in the test on Streptococcus pyogenes, 200 µg/mL (≈ 369 µM); against Klebsiella pneumoniae it was 250 µg/mL (≈ 461 µM); in the test on Escherichia coli, 250 µg/mL (≈ 461 µM); in the test on Pseudomonas aeruginosa, 250 µg/mL (≈ 461 µM); in the test on Staphylococcus aureus, 250 µg/mL (≈ 461 µM). In the test on Bacillus subtilis, this compound yielded an MIC99 of 250 µg/mL (≈ 461 µM). Further, the minimum inhibitory concentration (MIC) is greater than 1000 µg/mL with Aspergillus clavatus, greater than 1000 µg/mL against Aspergillus niger, 1000 µg/mL (≈ 1840 µM) in test [2] and greater than 1000 µg/mL with Candida albicans. Also, the inhibition of growth at 1000 µg/mL in [4] stood at 98%.
As for `CC1=C(c2nnc(/N=C3\C(=O)Nc4ccccc43)s2)C(c2ccccc2)NC(=O)N1` (configuration not stated), the MIC99 in the test with Salmonella typhi is 250 µg/mL (≈ 600 µM); in the test on Streptococcus pyogenes, 500 µg/mL (≈ 1200 µM); with Klebsiella pneumoniae, 250 µg/mL (≈ 600 µM); with Escherichia coli it was 500 µg/mL (≈ 1200 µM); in the test with Pseudomonas aeruginosa, 250 µg/mL (≈ 600 µM); in the test with Staphylococcus aureus, 500 µg/mL (≈ 1200 µM). Further, the MIC99 in the test with Bacillus subtilis is 500 µg/mL (≈ 1200 µM). In addition, the MIC with Aspergillus clavatus was found to be 250 µg/mL (≈ 600 µM); against Aspergillus niger, 250 µg/mL (≈ 600 µM); in test [2] it was 1000 µg/mL (≈ 2400 µM); in the test with Candida albicans it was 250 µg/mL (≈ 600 µM). In addition, in [4], the inhibition of growth at 1000 µg/mL was 98%.
For the compound `CC1=C(c2nnc(/N=C3\C(=O)Nc4ccc(F)cc43)s2)C(c2ccccc2)NC(=S)N1` (configuration not stated), the MIC99 was found to be 100 µg/mL (≈ 222 µM) with Salmonella typhi; 100 µg/mL (≈ 222 µM) in the test with Streptococcus pyogenes; 100 µg/mL (≈ 222 µM) with Klebsiella pneumoniae; 62.5 µg/mL (≈ 139 µM) in the test on Escherichia coli; 62.5 µg/mL (≈ 139 µM) with Pseudomonas aeruginosa; 62.5 µg/mL (≈ 139 µM) against Staphylococcus aureus. Further, the MIC99 against Bacillus subtilis is 100 µg/mL (≈ 222 µM). In addition, the MIC against Aspergillus clavatus was 100 µg/mL (≈ 222 µM); with Aspergillus niger it was 100 µg/mL (≈ 222 µM); in [2], 25 µg/mL (≈ 55.5 µM); with Candida albicans, 100 µg/mL (≈ 222 µM). The inhibition of growth at 25 µg/mL in test [5] came out at 99%.
